From ChEMBL document CHEMBL3352188, “Synthesis, antimicrobial and molecular docking studies of enantiomerically pure N-alkylated β-amino alcohols from phenylpropanolamines” (2014)
In brackets after ≈: the same amount, converted by molar mass. Activity calls are given as the source filed them. The rule behind the calls is not given here.

Columns and labels:
Pseudomonas aeruginosa [1] = experiment: Antimicrobial activity against Pseudomonas aeruginosa MTCC 741 at 1 mg/disc after 24 hrs by disc diffusion assay; type: functional
How it was run: (§1)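 Disc diffusion on Mueller Hinton agar. Inoculum was grown in MHB for 24 h at 37 °C, swabbed onto the plates and dried for 10 min. Discs with 1 mg compound were left 30 min at room temperature for diffusion, then incubated at 37 °C for 24 h. Inhibition zone was read in mm; run twice. Solvent was the negative control, streptomycin the positive control.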

Candida albicans [2] = experiment: Antimicrobial activity against Candida albicans MTCC 227 at 1 mg/disc after 24 hrs by disc diffusion assay; type: functional
Malassezia pachydermatis [3] = experiment: Antimicrobial activity against Malassezia pachydermatis at 1 mg/disc after 24 hrs by disc diffusion assay; type: functional
Bacillus subtilis [4] = experiment: Antimicrobial activity against Bacillus subtilis MTCC 441 after 24 hrs by two fold dilution method; type: functional; conditions: MTCC 441, 24 h
How it was run: (§2)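 Broth two-fold serial dilution in 96-well plates from 1000 to 7.81 µg/mL, compound in DMSO (2%). Inoculum was grown in MHB for 24 h at 37 °C; plates were incubated 24 h at 37 °C. 5 µL of broth was spotted onto MHA; MIC was the lowest concentration with no visible growth on agar. Streptomycin was the positive control.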

Micrococcus luteus [5] = experiment: Antimicrobial activity against Micrococcus luteus MTCC 106 after 24 hrs by two fold dilution method; type: functional; conditions: MTCC 106, 24 h; how it was run: as §2
Klebsiella aerogenes [6] = experiment: Antimicrobial activity against Enterobacter aerogenes MTCC 111 after 24 hrs by two fold dilution method; type: functional; conditions: MTCC 111, 24 h; how it was run: as §2
Staphylococcus aureus [7] = experiment: Antimicrobial activity against Staphylococcus aureus MTCC 96 after 24 hrs by two fold dilution method; type: functional; conditions: MTCC 96, 24 h; how it was run: as §2
Salmonella typhimurium [8] = experiment: Antimicrobial activity against Salmonella typhimurium MTCC 1251 after 24 hrs by two fold dilution method; type: functional, Salmonella enterica subsp. enterica serovar Typhimurium; conditions: Salmonella enterica, MTCC 1251, 24 h; how it was run: as §2
Klebsiella pneumoniae [9] = experiment: Antimicrobial activity against Klebsiella pneumoniae MTCC 109 after 24 hrs by two fold dilution method; type: functional; conditions: MTCC 109, 24 h; how it was run: as §2
Proteus vulgaris [10] = experiment: Antimicrobial activity against Proteus vulgaris MTCC 1771 after 24 hrs by two fold dilution method; type: functional; conditions: MTCC 1771, 24 h; how it was run: as §2
Staphylococcus aureus [11] = experiment: Antimicrobial activity against methicillin-resistant Staphylococcus aureus MTCC 96 after 24 hrs by two fold dilution method; type: functional; conditions: MTCC 96, 24 h; how it was run: as §2
[12] = test system: Salmonella enterica subsp. enterica serovar Paratyphi B; experiment: Antimicrobial activity against Salmonella paratyphi B after 24 hrs by two fold dilution method; type: functional; how it was run: as §2
Shigella flexneri [13] = experiment: Antimicrobial activity against Shigella flexneri MTCC 1457 after 24 hrs by two fold dilution method; type: functional; conditions: MTCC 1457, 24 h; how it was run: as §2
Pseudomonas aeruginosa [14] = experiment: Antimicrobial activity against Pseudomonas aeruginosa MTCC 741 after 24 hrs by two fold dilution method; type: functional; conditions: MTCC 741, 24 h; how it was run: as §2
Candida albicans [15] = experiment: Antimicrobial activity against Candida albicans MTCC 227 after 48 to 72 hrs by two fold dilution method; type: functional
How it was run: (§3)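 Yeast was grown in Sabouraud dextrose broth at 28 °C for 48 h and tested per CLSI reference methods. Two-fold serial dilutions from 1000 to 7.81 µg/mL, compound in DMSO (2%), in 96-well plates, incubated 48–72 h at 28 °C. MIC was the lowest concentration with no visible fungal growth. Ketoconazole was the positive control.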

Malassezia pachydermatis [16] = experiment: Antimicrobial activity against Malassezia pachydermatis after 48 to 72 hrs by two fold dilution method; type: functional; how it was run: as §3
Bacillus subtilis [17] = experiment: Bactericidal activity against Bacillus subtilis MTCC 441 after 24 hrs by two fold dilution method; type: functional; conditions: MTCC 441, 24 h
How it was run: (§4)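 Tubes held 5 mL MHB with two-fold dilutions from 1000 to 7.81 µg/mL and were inoculated with 5 × 10^5 to 1 × 10^6 cells in 0.1 mL MHB, incubated without shaking. Turbidity was checked at 20 h, tubes vortexed and re-incubated 4 h.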

Micrococcus luteus [18] = experiment: Bactericidal activity against Micrococcus luteus MTCC 106 after 24 hrs by two fold dilution method; type: functional; conditions: MTCC 106, 24 h; how it was run: as §4
Klebsiella aerogenes [19] = experiment: Bactericidal activity against Enterobacter aerogenes MTCC 111 after 24 hrs by two fold dilution method; type: functional; conditions: MTCC 111, 24 h; how it was run: as §4
Staphylococcus aureus [20] = experiment: Bactericidal activity against Staphylococcus aureus MTCC 96 after 24 hrs by two fold dilution method; type: functional; conditions: MTCC 96, 24 h; how it was run: as §4
Salmonella typhimurium [21] = experiment: Bactericidal activity against Salmonella typhimurium MTCC 1251 after 24 hrs by two fold dilution method; type: functional, Salmonella enterica subsp. enterica serovar Typhimurium; conditions: Salmonella enterica, MTCC 1251, 24 h; how it was run: as §4
Klebsiella pneumoniae [22] = experiment: Bactericidal activity against Klebsiella pneumoniae MTCC 109 after 24 hrs by two fold dilution method; type: functional; conditions: MTCC 109, 24 h; how it was run: as §4
Proteus vulgaris [23] = experiment: Bactericidal activity against Proteus vulgaris MTCC 1771 after 24 hrs by two fold dilution method; type: functional; conditions: MTCC 1771, 24 h; how it was run: as §4
Staphylococcus aureus [24] = experiment: Bactericidal activity against methicillin-resistant Staphylococcus aureus MTCC 96 after 24 hrs by two fold dilution method; type: functional; conditions: MTCC 96, 24 h; how it was run: as §4
[25] = test system: Salmonella enterica subsp. enterica serovar Paratyphi B; experiment: Bactericidal activity against Salmonella paratyphi B after 24 hrs by two fold dilution method; type: functional; how it was run: as §4
Shigella flexneri [26] = experiment: Bactericidal activity against Shigella flexneri MTCC 1457 after 24 hrs by two fold dilution method; type: functional; conditions: MTCC 1457, 24 h; how it was run: as §4
Pseudomonas aeruginosa [27] = experiment: Bactericidal activity against Pseudomonas aeruginosa MTCC 741 after 24 hrs by two fold dilution method; type: functional; conditions: MTCC 741, 24 h; how it was run: as §4
Candida albicans [28] = experiment: Fungicidal activity against Candida albicans MTCC 227 after 48 to 72 hrs by two fold dilution method; type: functional
Malassezia pachydermatis [29] = experiment: Fungicidal activity against Malassezia pachydermatis after 48 to 72 hrs by two fold dilution method; type: functional
Bacillus subtilis [30] = experiment: Antimicrobial activity against Bacillus subtilis MTCC 441 at 1 mg/disc after 24 hrs by disc diffusion assay; type: functional; how it was run: as §1
Micrococcus luteus [31] = experiment: Antimicrobial activity against Micrococcus luteus MTCC 106 at 1 mg/disc after 24 hrs by disc diffusion assay; type: functional; how it was run: as §1
Klebsiella aerogenes [32] = experiment: Antimicrobial activity against Enterobacter aerogenes MTCC 111 at 1 mg/disc after 24 hrs by disc diffusion assay; type: functional; how it was run: as §1
Staphylococcus aureus [33] = experiment: Antimicrobial activity against Staphylococcus aureus MTCC 96 at 1 mg/disc after 24 hrs by disc diffusion assay; type: functional; how it was run: as §1
Salmonella typhimurium [34] = experiment: Antimicrobial activity against Salmonella typhimurium MTCC 1251 at 1 mg/disc after 24 hrs by disc diffusion assay; type: functional, Salmonella enterica subsp. enterica serovar Typhimurium; how it was run: as §1
Klebsiella pneumoniae [35] = experiment: Antimicrobial activity against Klebsiella pneumoniae MTCC 109 at 1 mg/disc after 24 hrs by disc diffusion assay; type: functional; how it was run: as §1
Proteus vulgaris [36] = experiment: Antimicrobial activity against Proteus vulgaris MTCC 1771 at 1 mg/disc after 24 hrs by disc diffusion assay; type: functional; how it was run: as §1
Staphylococcus aureus [37] = experiment: Antimicrobial activity against […] Staphylococcus aureus MTCC 96 at 1 mg/disc after 24 hrs by disc diffusion assay; type: functional; how it was run: as §1
[38] = test system: Salmonella enterica subsp. enterica serovar Paratyphi B; experiment: Antimicrobial activity against Salmonella paratyphi B at 1 mg/disc after 24 hrs by disc diffusion assay; type: functional; how it was run: as §1
Shigella flexneri [39] = experiment: Antimicrobial activity against Shigella flexneri MTCC 1457 at 1 mg/disc after 24 hrs by disc diffusion assay; type: functional; how it was run: as §1

SMILES | inhibition zone (IZ) (Pseudomonas aeruginosa [1]) | inhibition zone (IZ) (Candida albicans [2]) | inhibition zone (IZ) (Malassezia pachydermatis [3]) | MIC (Bacillus subtilis [4]) [µg/mL] | MIC (Micrococcus luteus [5]) [µg/mL] | MIC (Klebsiella aerogenes [6]) [µg/mL] | MIC (Staphylococcus aureus [7]) [µg/mL] | MIC (Salmonella typhimurium [8]) [µg/mL] | MIC (Klebsiella pneumoniae [9]) [µg/mL] | MIC (Proteus vulgaris [10]) [µg/mL] | inhibition zone (IZ) (Bacillus subtilis [30]) | inhibition zone (IZ) (Micrococcus luteus [31]) | inhibition zone (IZ) (Klebsiella aerogenes [32]) | inhibition zone (IZ) (Staphylococcus aureus [33]) [mm] | inhibition zone (IZ) (Salmonella typhimurium [34]) [mm] | inhibition zone (IZ) (Klebsiella pneumoniae [35]) | inhibition zone (IZ) (Proteus vulgaris [36]) | inhibition zone (IZ) (Staphylococcus aureus [37]) | inhibition zone (IZ) [38] [mm] | inhibition zone (IZ) (Shigella flexneri [39]) | other results
CC[C@@H](N[C@@H](C)[C@H](O)c1ccccc1)c1ccccc1.Cl | 18 mm | 22 mm | 24 mm | 31.2 | 31.2 | 31.2 | 31.2 | 31.2 | 15.6 | 31.2 | 20 mm | 21 mm | 21 mm | 22 | 20 | 23 mm | 21 mm | 20 mm | 19 | 21 mm | MIC (Staphylococcus aureus [11]): 31.2 µg/mL; MIC [12]: 62.5 µg/mL; MIC (Shigella flexneri [13]): 15.6 µg/mL; MIC (Pseudomonas aeruginosa [14]): 62.5 µg/mL; MIC (Candida albicans [15]): 31.2 µg/mL; MIC (Malassezia pachydermatis [16]): 31.2 µg/mL; MBC (Bacillus subtilis [17]): 31.2 µg/mL; MBC (Micrococcus luteus [18]): 62.5 µg/mL; MBC (Klebsiella aerogenes [19]): 62.5 µg/mL; MBC (Staphylococcus aureus [20]): 31.2 µg/mL; MBC (Salmonella typhimurium [21]): 31.2 µg/mL; MBC (Klebsiella pneumoniae [22]): 15.6 µg/mL; MBC (Proteus vulgaris [23]): 31.2 µg/mL; MBC (Staphylococcus aureus [24]): 31.2 µg/mL; MBC [25]: 125 µg/mL; MBC (Shigella flexneri [26]): 31.2 µg/mL; MBC (Pseudomonas aeruginosa [27]): 62.5 µg/mL; MFC (Candida albicans [28]): 31.2 µg/mL; MFC (Malassezia pachydermatis [29]): 31.2 µg/mL
CC[C@@H](C)N[C@@H](C)[C@H](O)c1ccccc1.Cl (mixture of isomers) | inactive | inactive | inactive |  |  |  |  |  |  |  | inactive | inactive | inactive | 10 | 10 | inactive | inactive | inactive | 10 | inactive | 
CN[C@@H]1[C@H](O[C@H]2[C@H](O[C@H]3[C@H](O)[C@@H](O)[C@H](N=C(N)N)[C@@H](O)[C@@H]3N=C(N)N)O[C@@H](C)[C@]2(O)C=O)O[C@@H](CO)[C@H](O)[C@H]1O [STREPTOMYCIN] | 30 mm |  |  | 6.25 (≈ 10.7 µM) | 6.25 (≈ 10.7 µM) | 25 (≈ 43 µM) | 6.25 (≈ 10.7 µM) | 30 (≈ 51.6 µM) | 6.25 (≈ 10.7 µM) | 25 (≈ 43 µM) | 30 mm | 26 mm | 22 mm | 14 | 18 | 20 mm | 30 mm | 30 mm | 30 | 30 mm | MIC (Staphylococcus aureus [11]): 6.25 µg/mL (≈ 10.7 µM); MIC [12]: 62.5 µg/mL (≈ 107 µM); MIC (Shigella flexneri [13]): 6.25 µg/mL (≈ 10.7 µM); MIC (Pseudomonas aeruginosa [14]): 25 µg/mL (≈ 43 µM)
